This is an account of results in publication PMC5647227 (ACS chemical neuroscience, 2017).

“Also recorded” adds a separate entry of the source.

Experiment [1] concerns the target DOP receptor (Rattus norvegicus, UniProt P33533). Kind of experiment: Opioid receptor binding, [3H]DSLET displacement from rat brain membranes.
Experiment [2] concerns the target T1, hNK1 receptors (Homo sapiens, UniProt P25103). As to the kind of experiment: Functional NK1 receptor assay. The experiment is classed as cell-based.
Experiment [3] deals with MOP receptor (Rattus norvegicus, UniProt P33535). Kind of experiment: Opioid receptor binding, [3H]DAMGO displacement from rat brain membranes.
MOP receptor (Rattus norvegicus, UniProt P33535), sequence (P33535 whole entry): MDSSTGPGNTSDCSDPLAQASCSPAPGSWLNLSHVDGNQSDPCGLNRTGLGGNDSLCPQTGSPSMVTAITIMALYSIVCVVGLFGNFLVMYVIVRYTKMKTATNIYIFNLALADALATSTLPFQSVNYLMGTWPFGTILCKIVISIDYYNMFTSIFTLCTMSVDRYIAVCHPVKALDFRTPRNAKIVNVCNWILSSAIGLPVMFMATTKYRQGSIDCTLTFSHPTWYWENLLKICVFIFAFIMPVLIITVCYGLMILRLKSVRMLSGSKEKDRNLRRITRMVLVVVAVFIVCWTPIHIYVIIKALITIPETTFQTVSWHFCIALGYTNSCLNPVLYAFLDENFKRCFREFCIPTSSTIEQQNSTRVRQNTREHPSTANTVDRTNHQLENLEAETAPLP
Experiment [4] has as its target T1, hNK1 receptors. Kind of experiment: [3H]Substance-P competition binding assay, hNK1-CHO membranes.
Experiment [5] deals with DOP receptor (Mus musculus, UniProt P32300). Kind of experiment: Mouse vas deferens. The experiment is classed as biochemical.
DOP receptor (Mus musculus, UniProt P32300), sequence (P32300 whole entry): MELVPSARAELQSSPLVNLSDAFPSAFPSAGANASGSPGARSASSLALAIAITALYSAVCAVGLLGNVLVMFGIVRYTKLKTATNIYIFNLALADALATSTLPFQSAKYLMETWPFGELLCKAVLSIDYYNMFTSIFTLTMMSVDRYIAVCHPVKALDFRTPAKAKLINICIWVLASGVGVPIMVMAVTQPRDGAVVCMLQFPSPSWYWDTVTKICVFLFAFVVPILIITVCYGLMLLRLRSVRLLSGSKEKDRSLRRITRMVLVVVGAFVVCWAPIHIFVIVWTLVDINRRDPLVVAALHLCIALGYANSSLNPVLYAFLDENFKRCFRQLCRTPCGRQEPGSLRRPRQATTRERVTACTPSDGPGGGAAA
Experiment [6] concerns the target MOP receptor (Cavia porcellus, UniProt A0ACM8Q262). Kind of experiment: Guinea pig ileum. The experiment is classed as biochemical. The following applies: read-out: GPI IC50; representative of MOP receptor activation.
For experiment [7], the system named is CCI-exposed mice. As to the kind of experiment: Neuropathic pain model, von Frey and cold plate tests taken together. The note with it: i.t.; for relative analgesic efficacy among hybrids in neuropathic pain model: von Frey and cold plate tests. The experiment is classed as in vivo, mouse. The essentials: (§1)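 CCI mice, unanesthetized, received test compound in water for injections intrathecally by lumbar puncture between L5 and L6, in a 5 μL volume. Doses ranged from about 0.1 to 10 nmol/animal. The cold plate was held at 2 °C and latency to hind-paw lift was timed, with a 30 s cutoff. Testing was done at 30, 90 and 180 min after dosing. Effect was expressed as % MPE.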

The next experiment relates to naive mice. Kind of experiment: Tail-flick test, acute pain after i.t. administration. The following applies: for duration of analgesic effect, tail-flick: 0.1 nmol; for analgesic effect in acute pain model: dose of 1 μg. The experiment is classed as in vivo, mouse. (Hot-plate and tail-flick tests time the reaction to a heat stimulus.)
For experiment [8], the system named is CCI-exposed mice. As to the kind of experiment: Von Frey test, tactile hypersensitivity in neuropathic pain model. The class given is in vivo, mouse. The following applies: i.t.; for duration of effect, von Frey test: moderate dose ca. 1 nmol (1 μg). The essentials: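 CCI mice, unanesthetized, received test compound in water for injections intrathecally by lumbar puncture between L5 and L6, in a 5 μL volume. Doses ranged from about 0.1 to 10 nmol/animal. Calibrated nylon monofilaments (0.6–6 g, 6 g cutoff) were applied in serial increments to the hind-paw plantar surface until paw withdrawal, shaking or licking. Testing was done at 30, 90 and 180 min after dosing. Effect was expressed as % MPE.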

Experiment [9] concerns CCI-exposed mice. As to the kind of experiment: Cold plate test, thermal hypersensitivity in neuropathic pain model. The experiment is classed as in vivo, mouse. The note with it: i.t. The method, boiled down: as §1

DOP receptor (Rattus norvegicus, UniProt P33533), sequence (P33533 whole entry): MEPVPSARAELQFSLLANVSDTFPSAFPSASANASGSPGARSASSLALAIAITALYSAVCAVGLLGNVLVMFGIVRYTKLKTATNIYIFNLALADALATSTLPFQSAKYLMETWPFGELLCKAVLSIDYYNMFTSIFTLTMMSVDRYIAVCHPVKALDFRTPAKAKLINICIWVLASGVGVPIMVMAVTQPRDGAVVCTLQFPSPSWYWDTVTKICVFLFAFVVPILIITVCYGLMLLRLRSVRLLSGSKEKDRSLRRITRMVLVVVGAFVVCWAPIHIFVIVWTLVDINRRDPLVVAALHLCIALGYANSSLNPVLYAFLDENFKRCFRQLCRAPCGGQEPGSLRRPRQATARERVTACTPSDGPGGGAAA
T1 sequence (P25103 whole entry): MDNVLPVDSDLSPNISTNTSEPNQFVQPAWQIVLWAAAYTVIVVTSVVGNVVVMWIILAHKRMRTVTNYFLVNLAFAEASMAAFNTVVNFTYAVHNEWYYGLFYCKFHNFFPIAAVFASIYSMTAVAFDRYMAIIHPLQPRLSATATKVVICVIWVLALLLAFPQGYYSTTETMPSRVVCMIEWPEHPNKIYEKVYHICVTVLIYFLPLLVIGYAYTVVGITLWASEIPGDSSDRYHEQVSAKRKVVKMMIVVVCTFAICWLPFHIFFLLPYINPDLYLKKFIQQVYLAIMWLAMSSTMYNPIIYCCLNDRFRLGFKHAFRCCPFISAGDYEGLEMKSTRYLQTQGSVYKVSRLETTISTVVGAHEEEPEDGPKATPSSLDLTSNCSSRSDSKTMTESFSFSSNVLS
MOP receptor (Cavia porcellus, UniProt A0ACM8Q262), sequence (A0ACM8Q262 1-400): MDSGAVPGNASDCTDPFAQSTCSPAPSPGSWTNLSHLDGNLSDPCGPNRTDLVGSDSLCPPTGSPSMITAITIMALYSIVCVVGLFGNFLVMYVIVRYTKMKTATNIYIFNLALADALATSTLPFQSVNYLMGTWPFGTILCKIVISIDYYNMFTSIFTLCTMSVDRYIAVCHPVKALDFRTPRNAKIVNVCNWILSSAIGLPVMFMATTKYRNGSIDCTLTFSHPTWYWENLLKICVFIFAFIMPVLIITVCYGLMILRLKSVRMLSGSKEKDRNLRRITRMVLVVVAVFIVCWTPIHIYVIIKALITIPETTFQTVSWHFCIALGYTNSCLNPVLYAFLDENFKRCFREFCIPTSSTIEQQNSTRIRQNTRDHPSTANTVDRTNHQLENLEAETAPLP

`Cc1cc(O)cc(C)c1C[C@H](N)C(=O)N[C@H](CCCNC(=N)N)C(=O)N[C@H]1Cc2ccccc2CN(CCC(=O)N(Cc2cc(C(F)(F)F)cc(C(F)(F)F)c2)C2CC2)C1=O` [Compound 6, H-Dmt-D-Arg-Aba-β-Ala-NcPr-3′,5′-(CF3)2-Bn]: the values for the Ki on DOP receptor [1], on MOP receptor [3] and on hNK1 receptors [4] were 190 nM, 47 nM and 735 nM, respectively. Besides, the Kb on hNK1 receptors [2] is 4370 nM. For the same compound, the IC50 (commonly the midpoint of a concentration-inhibition curve) against DOP receptor [5] came out at 16 nM; at MOP receptor [6] it was 18 nM.
With `Cc1cc(O)cc(C)c1C[C@H](N)C(=O)N[C@H](CCCNC(=N)N)C(=O)N[C@H]1Cc2ccccc2CN(CCC(=O)N(Cc2ccccc2)C2CC2)C1=O` [Compound 7, H-Dmt-D-Arg-Aba-β-Ala-NcPr-Bn], the Ki (as a rule, the equilibrium dissociation constant of an inhibitor or competing ligand from its target) turned out to be 66 nM at DOP receptor [1], 2.7 nM on MOP receptor [3] and 520 nM at hNK1 receptors [4]. This compound had a Kb at hNK1 receptors [2] of 6310 nM. For the same compound, the IC50 is 6.6 nM against DOP receptor [5] and 19 nM at MOP receptor [6].
Regarding `Cc1cc(O)cc(C)c1C[C@H](N)C(=O)N[C@H](CCCNC(=N)N)C(=O)N[C@H]1Cc2ccccc2CN(CC(=O)N(Cc2ccccc2)C2CC2)C1=O` [Compound 8, H-Dmt-D-Arg-Aba-Gly-NcPr-Bn], the Ki on DOP receptor [1] stood at 68 nM; on MOP receptor [3] it was 0.3 nM; at hNK1 receptors [4], 95 nM. Also, on hNK1 receptors [2], the Kb is 3160 nM. For the same compound, the IC50 against DOP receptor [5] amounted to 11.2 nM; on MOP receptor [6] it was 10 nM.
With `Cc1cc(O)cc(C)c1C[C@H](N)C(=O)N[C@H](CCCNC(=N)N)C(=O)N[C@H]1Cc2ccccc2CN(CCC(=O)N2Cc3ccccc3C2)C1=O` [Compound 9, H-Dmt-D-Arg-Aba-β-Ala-isoindoline], the Ki at DOP receptor [1] was 16 nM; on MOP receptor [3], 0.2 nM; on hNK1 receptors [4] it was greater than 10000 nM. Moreover, the IC50 against DOP receptor [5] amounted to 2.1 nM; on MOP receptor [6] it was 5 nM.
On to `Cc1cc(O)cc(C)c1C[C@H](N)C(=O)N[C@H](CCCNC(=N)N)C(=O)N[C@H]1Cc2ccccc2CN(CC(=O)N2Cc3ccccc3C2)C1=O` [Compound 10, H-Dmt-D-Arg-Aba-Gly-isoindoline], for which the Ki at DOP receptor [1] came out at 81 nM; at MOP receptor [3], 0.06 nM; on hNK1 receptors [4], 3500 nM. For the same compound, the Kb on hNK1 receptors [2] is 692000 nM. Also, the IC50 on DOP receptor [5] turned out to be 8 nM; at MOP receptor [6] it was 7.3 nM.
Take `COc1ccccc1CN(C)C(=O)CN1Cc2ccccc2C[C@H](NC(=O)[C@@H](CCCNC(=N)N)NC(=O)[C@@H](N)Cc2c(C)cc(O)cc2C)C1=O` [Compound 11, H-Dmt-D-Arg-Aba-Gly-NMe-2′-OMe-Bn]: the Ki came to 26 nM on DOP receptor [1], 0.9 nM at MOP receptor [3] and 501 nM at hNK1 receptors [4]. Besides, the Kb at hNK1 receptors [2] is 14500 nM. Moreover, the IC50 against DOP receptor [5] is 2.4 nM; on MOP receptor [6], 5 nM.
Regarding `Cc1cc(O)cc(C)c1C[C@H](N)C(=O)N[C@H](CCCNC(=N)N)C(=O)N[C@H]1Cc2ccccc2CN(CCC(=O)N(C)Cc2ccc3ccccc3c2)C1=O` [Compound 12, H-Dmt-D-Arg-Aba-β-Ala-NMe-2′-methylenenaphthyl], the inhibition constant Ki on DOP receptor [1] is 44 nM; on MOP receptor [3], 0.4 nM; on hNK1 receptors [4] it was 612 nM. In the experiment on CCI-exposed mice [7], the “relative analgesic efficacy among hybrids in neuropathic pain model” value is given as “weaker in both tests”. Besides, the Kb on hNK1 receptors [2] was 97.7 nM. The “duration of analgesic effect, tail-flick” value in the experiment on naive mice was “up to 180 min after administration”. Besides, the “analgesic effect, tail-flick” value in the experiment on naive mice (doses raised up to ca. 10 nmol) is 60–70 % MPE. Also, the “duration of effect, von Frey test” value in the experiment on CCI-exposed mice [8] is given as “not observable 180 min after administration”. The IC50 was 4 nM against DOP receptor [5] and 9 nM at MOP receptor [6].
For `Cc1cc(O)cc(C)c1C[C@H](N)C(=O)N[C@H](CCCNC(=N)N)C(=O)N[C@H]1Cc2ccccc2CN(CC(=O)N(C)Cc2ccc3ccccc3c2)C1=O` [Compound 13, H-Dmt-D-Arg-Aba-Gly-NMe-2′-methylenenaphthyl], the inhibition constant (Ki) on DOP receptor [1] came to 228 nM; on MOP receptor [3], 2.8 nM; at hNK1 receptors [4], 709 nM. In the experiment on CCI-exposed mice [7], the “relative analgesic efficacy among hybrids in neuropathic pain model” value is given as “most efficient analgesic in both tests”. Further, the Kb at hNK1 receptors [2] is 3630 nM. Further, the “influence on response, cold plate test” value in the experiment with CCI-exposed mice [9] (0.1 nmol) was “did not significantly influence the response”. The “effect at 180 min, cold plate test” value in the experiment on CCI-exposed mice [9] (highest dose 10 nmol) was “provided an effect at 180 min after administration”. Further, the “duration of analgesic effect, tail-flick” value with naive mice was “up to 180 min after administration”. Further, the “analgesic effect, tail-flick” value in the experiment on naive mice (doses raised up to ca. 10 nmol) is given as 60–70 % MPE. Further, the “effect in attenuating acute pain” value in the experiment with naive mice (measured at three time points after administration) is ~ 60 % MPE. In addition, the “response threshold, von Frey test” value in the experiment on CCI-exposed mice [8] (lowest tested dose 0.1 nmol) is reported as “ca. 70 % MPE”. Moreover, in the experiment on CCI-exposed mice [8], the “duration of effect, von Frey test” value is listed as “not observable 180 min after administration”. Also, the IC50 against DOP receptor [5] came out at 10 nM; at MOP receptor [6], 3 nM.
Take H-Dmt-D-Arg-Aba-Gly-NH2 [Compound 1]: the “lowest dose raising latency of response to thermal stimuli, tail-flick” value in the experiment with naive mice was 0.0013 nmol. The “analgesic effect in acute pain model” value with naive mice is on record as roughly 100 % MPE; with naive mice (at 180 min after administration) it was greater than 80 % MPE. Moreover, in the experiment on naive mice (highest dose tested 1.3 nmol, lasting up to 180 min), the “analgesic effect, tail-flick” value is given as roughly 100 % MPE. Besides, the “lowest efficacious dose in acute pain model” value in the experiment with naive mice (p < 0.05 vs vehicle) was 0.001 nmol/5 μL/animal. For the same compound, the “analgesic effect, von Frey test” value in the experiment with CCI-exposed mice [8] (at 30 min) was “ca. 40 % MPE”; with CCI-exposed mice [8] (maximum over doses) it was no more than 40 % MPE.
“H-Dmt-D-Arg-Aba-Gly-NMe-3′,5′-(CF3)2-Bn [Compound 3, reference compound]”: the “response latency / alleviation of hypersensitivity in neuropathic pain model” value in the experiment on CCI-exposed mice [7] (test not specified or both tests) is reported as “ca. 60 % MPE”. Besides, the “tail-flick effect compared with parent compound” value in the experiment with naive mice is “weaker than its parent compound”.
As to H-Dmt-D-Arg-Aba-β-Ala-NH2 [Compound 2], the “analgesic effect, cold plate test” value in the experiment on CCI-exposed mice [9] (maximum over doses) was “no more than 20 % MPE”. Also, the “analgesic effect, tail-flick” value with naive mice (highest dose tested 1 nmol) is no more than 80 % MPE. Besides, in the experiment with CCI-exposed mice [8], the “influence on response threshold, von Frey test” value is listed as “no influence on the response threshold; also recorded: not efficacious at all”.
